# Active and inactive are the calls of the source. No cut-off for these calls is given here.
# Columns and labels:
# Bacillus spizizenii = experiment: Antibacterial activity against Bacillus subtilis ATCC 6633 by two-fold serial dilution method; type: functional
# Method in brief: (§1)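 Standard two-fold serial dilution in 96-well microtest plates following NCCLS. Top dilutions printed as 32, 16, 8, 4, 2, 1, 0.5 ug/mL. Wells inoculated and held at 37 °C for 24 h. Growth judged visually and by spectrophotometer, in triplicate. MIC is the lowest concentration giving complete growth inhibition.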
# Pichia norvegensis = experiment: Antifungal activity against Candida mycoderma after 24 hrs by microbroth dilution method; type: functional
# Staphylococcus aureus [1] = experiment: Antibacterial activity against methicillin-resistant Staphylococcus aureus N315 by two-fold serial dilution method; type: functional
# Method in brief: (§2)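 MIC read as the lowest concentration giving complete growth inhibition. Two-fold serial dilutions were made in 96-well plates following NCCLS, giving a series down to 0.5 µg/mL (…32, 16, 8, 4, 2, 1, 0.5). Plates were inoculated and incubated at 37 °C for 24 h. A DMSO-with-inoculum control without drug was included. Growth was monitored visually and spectrophotometrically, in triplicate.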
# Candida albicans = experiment: Antifungal activity against Candida albicans ATCC 76615 after 24 hrs by microbroth dilution method; type: functional; conditions: ATCC 76615, 24 h
# Method in brief: (§3)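 Spore suspension prepared in sterile distilled water from one-day-old cultures on Sabouraud agar, final 1-5 x 10^3 spores/mL. Compounds were serially diluted in RPMI 1640 to give eleven dilutions. Incubation at 35 °C for 24 h. Growth read visually and spectrophotometrically, in triplicate. MIC is the lowest concentration with complete inhibition.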
# Pseudomonas aeruginosa = experiment: Antibacterial activity against Pseudomonas aeruginosa by two-fold serial dilution method; type: functional; method in brief: as §1
# Streptococcus pneumoniae = experiment: Antibacterial activity against Streptococcus pneumoniae by two-fold serial dilution method; type: functional; method in brief: as §1
# Escherichia coli = experiment: Antibacterial activity against Escherichia coli DH52 by two-fold serial dilution method; type: functional; method in brief: as §1
# Micrococcus luteus = experiment: Antibacterial activity against Micrococcus luteus by two-fold serial dilution method; type: functional; method in brief: as §1
# Staphylococcus aureus [2] = experiment: Antibacterial activity against Staphylococcus aureus ATCC 25923 by two-fold serial dilution method; type: functional; method in brief: as §1
# Cyberlindnera jadinii = experiment: Antifungal activity against Candida utilis after 24 hrs by microbroth dilution method; type: functional; conditions: Williopsis jadinii; method in brief: as §3
# Shigella dysenteriae = experiment: Antibacterial activity against Shigella dysenteriae by two-fold serial dilution method; type: functional; method in brief: as §2
# [3] = Antibacterial activity against Eberthella typhosa by two-fold serial dilution method; type: functional; method in brief: as §2
# Saccharomyces cerevisiae = experiment: Antifungal activity against Saccharomyces cerevisiae after 24 hrs by microbroth dilution method; type: functional; method in brief: as §3
# Aspergillus flavus = experiment: Antifungal activity against Aspergillus flavus ATCC 96918 after 24 hrs by microbroth dilution method
# [4] = Aqueous solubility of the compound by UV-spectrophotometry; type: physicochemical
# [5] = Octanol-water partition co-efficient, log P of the compound by shake flask method; type: physicochemical
# [6] = Dissociation constant, pKa of the compound by UV-spectroscopy; type: physicochemical
# Method in brief: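 DMSO stock at 4.0 × 10^-3 mol/L added to 2 mL of buffer, then shaken 10 min at room temperature. Buffers were acetate (pH 4.0–5.0), MES (5.5–6.5), HEPES (7.0–8.0) and CHES (8.5–9.4), each from 500 mM stocks. Scans ran 210–400 nm and were normalized. Absolute differences from the acid spectrum were summed at 244 and 308 nm, plotted against pH and fitted to obtain pKa.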
# Calf thymus DNA = experiment: Binding affinity to calf thymus DNA by UV-vis spectroscopy; type: nucleic-acid assay; conditions: Bos taurus
# Method in brief: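 Calf thymus DNA held at a fixed concentration and titrated with increasing amounts of the compound. UV-vis absorption spectra were recorded at room temperature in 1.0 cm quartz cells, following the DNA band at 260 nm.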
SMILES,MIC (Bacillus spizizenii) [µg/mL],MIC (Pichia norvegensis) [µg/mL],MIC (Staphylococcus aureus [1]) [µg/mL],MIC (Candida albicans) [µg/mL],MIC (Pseudomonas aeruginosa) [µg/mL],MIC (Streptococcus pneumoniae) [µg/mL],MIC (Escherichia coli) [µg/mL],MIC (Micrococcus luteus) [µg/mL],MIC (Staphylococcus aureus [2]) [µg/mL],MIC (Cyberlindnera jadinii) [µg/mL],MIC (Shigella dysenteriae) [µg/mL],MIC [3] [µg/mL],MIC (Saccharomyces cerevisiae) [µg/mL],MIC (Aspergillus flavus) [µg/mL],solubility [4] [µg/mL],logP [5],pKa [6],Activity (Calf thymus DNA)
O=C(O)c1cn(CC(O)Cn2cnc([N+](=O)[O-])c2)c2c(Cl)cc(Cl)cc2c1=O (configuration not stated),4,64,16,256,8,8,8,8,8,256,8,16,128,,,,,
CCOC(=O)c1cn(CC2CO2)c2cc(C(F)(F)F)ccc2c1=O (racemic),31,32,,,,,,,,512,,2,,512,,,,
COc1ccc2c(c1)c(=O)c(C(=O)O)cn2CC(O)Cn1c([N+](=O)[O-])cnc1C (configuration not stated),32,512,8,128,512,64,64,512,32,128,32,8,256,,400,-0.24,5.72,
CCn1cc(C(=O)O)c(=O)c2cc(F)c(N3CCNCC3)cc21 [NORFLOXACIN],1,,,,,1,,,,,,4,,,,,,Active
COc1ccc2c(c1)c(=O)c(C(=O)O)cn2CC(O)Cn1cnc([N+](=O)[O-])c1 (configuration not stated),16,128,16,128,128,64,64,256,64,128,16,32,512,,,,,
CCOC(=O)c1cn(CC2CO2)c2c(Cl)cc(Cl)cc2c1=O (racemic),2,1,,,,,,,,512,,2,,512,,,,
Cc1ncc([N+](=O)[O-])n1CC(O)Cn1cc(C(=O)O)c(=O)c2cc(F)ccc21 (configuration not stated),16,256,2,128,4,8,8,2,8,512,1,32,64,,380,-0.13,5.18,
Cc1ncc([N+](=O)[O-])n1CC(O)Cn1cc(C(=O)O)c(=O)c2cc(F)cc(F)c21 (configuration not stated),4,128,2,32,2,16,4,2,16,512,4,16,64,,570,-0.21,5.33,
O=C(O)c1cn(CC(O)Cn2cnc([N+](=O)[O-])c2)c2cc(Cl)c(F)cc2c1=O (configuration not stated),8,128,8,128,4,16,32,8,16,256,16,2,64,,,,,
Cc1ncc([N+](=O)[O-])n1CC(O)Cn1cc(C(=O)O)c(=O)c2cc(F)c(Cl)cc21 (configuration not stated),8,256,4,64,16,8,2,64,32,512,16,128,128,,430,0.18,5.14,
